Inhibition and Activity data for nine compounds are collected here from ChEMBL document CHEMBL1142895, “Discovery of a new insecticide lead by optimizing a target-diverse scaffold: tetrazolinone derivatives” (2007).

In test [1] the test system is Echinochloa crus-galli. Nature of the test: Inhibition of stem growth of Echinochloa crus-galli at 100 mg/L. It counts as functional. Put shortly: (§1)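 Seeds of each species were grown in Petri dishes with 10 seeds per dish, at 28 °C, 70–80% RH, 16:8 h light:dark photoperiod and 3000 lx light for 5 days. Root and stem lengths were measured for the 10 seeds and averaged. Each test and its controls were run in three replicates, and the data were given probit analysis.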

Test [2] concerns Radish. The experiment in a line: Inhibition of stem growth of Raphanus sativus at 100 mg/L. It counts as functional. In short, it runs like this:
as §1

The test system of test [3] is Sorghum bicolor. Nature of the test: Inhibition of stem growth of Sorghum bicolor at 100 mg/L. In kind it is functional. In short, it runs like this: as §1
For test [4], the system named is Brassica rapa subsp. oleifera. Nature of the test: Inhibition of stem growth of Brassica campestris at 100 mg/L. It counts as functional. Put shortly: as §1
For test [5], the system named is Echinochloa crus-galli. Nature of the test: Inhibition of root growth of Echinochloa crus-galli at 100 mg/L. In kind it is functional. Put shortly:
as §1

Test [6] relates to Cucumis sativus. The experiment in a line: Inhibition of stem growth of Cucumis sativus at 100 mg/L. In kind it is functional. Put shortly:
as §1

The subject of test [7] is Sorghum bicolor. The experiment in a line: Inhibition of root growth of Sorghum bicolor at 100 mg/L. It counts as functional. In short, it runs like this: as §1
The test system of test [8] is Sorghum bicolor. The experiment in a line: Herbicidal activity against Sorghum bicolor at 450 g ai/ha in greenhouse in vivo test. In kind it is functional, organism-based.
The subject of test [9] is Radish. The experiment in a line: Inhibition of root growth of Raphanus sativus at 100 mg/L. It counts as functional. Put shortly:
as §1

For test [10], the system named is Triticum aestivum. The experiment in a line: Inhibition of root growth of Triticum aestivum at 100 mg/L. It counts as functional. Put shortly:
as §1

The test system of test [11] is Triticum aestivum. Nature of the test: Inhibition of stem growth of Triticum aestivum at 100 mg/L. In kind it is functional. In short, it runs like this:
as §1

Test [12] concerns Brassica rapa subsp. oleifera. The experiment in a line: Inhibition of root growth of Brassica campestris at 100 mg/L. In kind it is functional. In short, it runs like this: as §1
Test [13] deals with Triticum aestivum. The experiment in a line: Herbicidal activity against Triticum aestivum at 450 g ai/ha in greenhouse in vivo test. In kind it is functional, organism-based.
In test [14] the test system is Cucumis sativus. Nature of the test: Herbicidal activity against Cucumis sativus at 450 g ai/ha in greenhouse in vivo test. In kind it is functional, organism-based.
Test [15] has as its system Radish. The experiment in a line: Herbicidal activity against Raphanus sativus at 450 g ai/ha in greenhouse in vivo test. In kind it is functional, organism-based.
A further test relates to Tetranychus cinnabarinus. The experiment in a line: Insecticidal activity against Tetranychus cinnabarinus at 250 mg/L. In kind it is functional. In short, it runs like this: (§2)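 Groups of 10 of each species were placed in glass Petri dishes and sprayed with test solution using a Potter sprayer. After air-drying, they were held under normal rearing conditions. Mortality at 72 h was taken from the number and size of live larvae relative to untreated controls.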

Test [16] has as its system Echinochloa crus-galli. The experiment in a line: Herbicidal activity against Echinochloa crus-galli at 450 g ai/ha in greenhouse in vivo test. In kind it is functional, organism-based.
Test [17] deals with Cucumis sativus. Nature of the test: Inhibition of root growth of Cucumis sativus at 100 mg/L. It counts as functional. Put shortly:
as §1

The test system of the next test is Aphis. Nature of the test: Insecticidal activity against Aphis medicagini at 250 mg/L. It counts as functional. Put shortly:
as §2

The subject of test [18] is Brassica rapa subsp. oleifera. The experiment in a line: Herbicidal activity against Brassica campestris at 450 g ai/ha in greenhouse in vivo test. It counts as functional, organism-based.

As usually defined, the inhibition is the change of the read-out against control, counted positive when it falls.

The source made the active and inactive calls. The calls are words filed in the database; no cut-off is given here.

Turning to `CCOC(=O)CSc1nnc(Cn2nnn(-c3ccc(Cl)cc3)c2=O)s1`, the inhibition at 100 µg/mL with Echinochloa crus-galli [1] came out at 0%; in the test with Radish [2], 60%; in the test on Sorghum bicolor [3], 50%; in test [4], 50%; in the test on Echinochloa crus-galli [5], 0%; in the test on Cucumis sativus [6], 30%. The inhibition at 100 µg/mL worked out at 30% with Sorghum bicolor [7]; 70% with Radish [9]; 50% in the test with Triticum aestivum [10]; 60% in the test with Triticum aestivum [11]; 70% in [12]; 50% with Cucumis sativus [17]. Also, the result (in the test with Sorghum bicolor [8]; in the test on Triticum aestivum [13]; with Cucumis sativus [14]; in the test with Radish [15]; in the test on Echinochloa crus-galli [16]; in test [18]) was inactive. The Activity was 80% with Tetranychus cinnabarinus and 0% in the test with Aphis.

For the compound `O=c1n(Cc2cccc(Cl)c2)nnn1-c1ccc(Cl)cc1`, the inhibition at 100 µg/mL (with Echinochloa crus-galli [1]; with Radish [2]; with Sorghum bicolor [3]; in test [4]; with Echinochloa crus-galli [5]; with Cucumis sativus [6]) was 0% each time. The inhibition at 100 µg/mL (in the test with Sorghum bicolor [7]; with Radish [9]; with Triticum aestivum [10]; with Triticum aestivum [11]; in test [12]; in the test on Cucumis sativus [17]) was 0% in each case. The outcome (in the test on Sorghum bicolor [8]; in the test on Triticum aestivum [13]; in the test with Cucumis sativus [14]; in the test with Radish [15]; in the test on Echinochloa crus-galli [16]; in [18]) was inactive. The Activity in the test on Tetranychus cinnabarinus and with Aphis was 0% in each case.

For the compound `CCOC(=O)CSc1nnc(Cn2nnn(-c3ccc(Cl)cc3)c2=O)o1`, the inhibition at 100 µg/mL with Echinochloa crus-galli [1] is 0%; in the test with Radish [2] it was 0%; with Sorghum bicolor [3], 0%; in test [4] it was 60%; with Echinochloa crus-galli [5], 0%; in the test on Cucumis sativus [6] it was 0%. Also, the inhibition at 100 µg/mL in the test on Sorghum bicolor [7] worked out at 0%; in the test with Radish [9] it was 50%; in the test with Triticum aestivum [10], 0%; in the test with Triticum aestivum [11], 0%; in [12], 50%; in the test with Cucumis sativus [17], 0%. The outcome (in the test on Sorghum bicolor [8]; in the test with Triticum aestivum [13]; in the test with Cucumis sativus [14]; in the test with Radish [15]; in the test with Echinochloa crus-galli [16]; in test [18]) was inactive. Besides, the Activity in the test with Tetranychus cinnabarinus was 2.9%; in the test with Aphis, 0%.

As for `O=c1n(Cc2nnc(SCc3cccc(Cl)c3)s2)nnn1-c1ccc(Cl)cc1`, the inhibition at 100 µg/mL in the test with Echinochloa crus-galli [1] was determined as 0%; in the test on Radish [2] it was 30%; with Sorghum bicolor [3] it was 50%; in [4], 0%; in the test with Echinochloa crus-galli [5] it was 0%; in the test on Cucumis sativus [6] it was 40%. The inhibition at 100 µg/mL with Sorghum bicolor [7] is 40%; in the test with Radish [9], 50%; with Triticum aestivum [10], 60%; in the test with Triticum aestivum [11], 70%; in test [12], 0%; in the test on Cucumis sativus [17], 0%. The outcome (in the test with Sorghum bicolor [8]; in the test on Triticum aestivum [13]; in the test with Cucumis sativus [14]; in the test on Radish [15]; with Echinochloa crus-galli [16]; in test [18]) was inactive. The Activity stood at 5.7% in the test on Tetranychus cinnabarinus and 2.9% with Aphis.

For `O=c1n(Cc2ccccc2F)nnn1-c1ccc(Cl)cc1`, the inhibition at 100 µg/mL (in the test with Echinochloa crus-galli [1]; in the test with Radish [2]; in the test on Sorghum bicolor [3]; in test [4]; in the test on Echinochloa crus-galli [5]; in the test with Cucumis sativus [6]) was 0% each time. For the same compound, the inhibition at 100 µg/mL (in the test on Sorghum bicolor [7]; in the test on Radish [9]; in the test with Triticum aestivum [10]; in the test on Triticum aestivum [11]; in [12]; in the test with Cucumis sativus [17]) was 0% throughout. The outcome (in the test on Sorghum bicolor [8]; with Triticum aestivum [13]; with Cucumis sativus [14]; in the test on Radish [15]; in the test on Echinochloa crus-galli [16]; in [18]) was inactive. Also, the Activity in the test on Tetranychus cinnabarinus is 10%; in the test with Aphis, 5%.

For the compound `CO/C=C\C(C(=O)OC)c1ccccc1CSc1nnc(Cn2nnn(-c3ccc(Cl)cc3)c2=O)s1` (stereo not given), the inhibition at 100 µg/mL with Echinochloa crus-galli [1] worked out at 0%; in the test with Radish [2], 30%; in the test with Sorghum bicolor [3], 0%; in test [4], 30%; in the test on Echinochloa crus-galli [5], 30%; in the test with Cucumis sativus [6] it was 30%. For the same compound, the inhibition at 100 µg/mL in the test on Sorghum bicolor [7] turned out to be 60%; in the test on Radish [9] it was 60%; in the test with Triticum aestivum [10], 0%; in the test with Triticum aestivum [11] it was 40%; in test [12] it was 30%; in the test on Cucumis sativus [17] it was 30%. Moreover, the result (in the test on Sorghum bicolor [8]; in the test on Triticum aestivum [13]; with Cucumis sativus [14]; with Radish [15]; in the test on Echinochloa crus-galli [16]; in [18]) was inactive. In addition, the Activity in the test on Tetranychus cinnabarinus worked out at 0%; in the test with Aphis, 2.9%.

Turning to `CCOC(=O)C(C)Sc1nnc(Cn2nnn(-c3ccc(Cl)cc3)c2=O)s1` (stereo not given), the inhibition at 100 µg/mL with Echinochloa crus-galli [1] was 40%; in the test on Radish [2], 50%; with Sorghum bicolor [3], 70%; in test [4], 80%; in the test with Echinochloa crus-galli [5] it was 50%; with Cucumis sativus [6], 60%. Also, the inhibition at 100 µg/mL with Sorghum bicolor [7] came to 80%; in the test with Radish [9], 80%; with Triticum aestivum [10], 70%; in the test with Triticum aestivum [11], 50%; in test [12] it was 85%; with Cucumis sativus [17], 60%. The outcome (with Sorghum bicolor [8]; with Triticum aestivum [13]; with Cucumis sativus [14]; in the test with Radish [15]; in the test on Echinochloa crus-galli [16]; in [18]) was inactive. In addition, the Activity in the test with Tetranychus cinnabarinus and with Aphis was 0% each time.

Take `C=CCn1nnn(-c2ccc(Cl)cc2)c1=O`: the inhibition at 100 µg/mL with Echinochloa crus-galli [1] is 50%; in the test with Radish [2], 80%; in the test on Sorghum bicolor [3] it was 60%; in test [4], 50%; in the test with Echinochloa crus-galli [5] it was 0%; with Cucumis sativus [6], 30%. Besides, the inhibition at 100 µg/mL with Sorghum bicolor [7] turned out to be 60%; with Radish [9] it was 80%; in the test on Triticum aestivum [10] it was 80%; in the test on Triticum aestivum [11], 80%; in test [12], 50%; with Cucumis sativus [17], 40%. The result (with Sorghum bicolor [8]; with Triticum aestivum [13]; in the test on Cucumis sativus [14]; with Radish [15]; in the test on Echinochloa crus-galli [16]; in test [18]) was inactive. In addition, the values for the Activity in the test with Tetranychus cinnabarinus and in the test on Aphis were 4.3% and 3.3%, respectively.

As for `Cc1ccccc1CSc1nnc(Cn2nnn(-c3ccc(Cl)cc3)c2=O)s1`, the inhibition at 100 µg/mL in the test on Echinochloa crus-galli [1] turned out to be 70%; in the test with Radish [2], 40%; with Sorghum bicolor [3], 30%; in [4], 30%; with Echinochloa crus-galli [5], 60%; in the test with Cucumis sativus [6], 0%. Also, the inhibition at 100 µg/mL in the test with Sorghum bicolor [7] was 0%; in the test on Radish [9], 40%; in the test with Triticum aestivum [10] it was 60%; in the test on Triticum aestivum [11] it was 60%; in [12] it was 50%; with Cucumis sativus [17] it was 0%. Besides, the outcome (with Sorghum bicolor [8]; in the test with Triticum aestivum [13]; in the test on Cucumis sativus [14]; with Radish [15]; with Echinochloa crus-galli [16]; in test [18]) was inactive. For the same compound, the Activity in the test with Tetranychus cinnabarinus and with Aphis was 0% each time.
